Test results as given in ChEMBL document CHEMBL3596093, “Synthesis and antimicrobial evaluation of 5-aryl-1,2,4-triazole-3-thione derivatives containing a rhodanine moiety” (2015).
Converted amounts (≈) assume the structure as drawn.

Experiments:
[1] = tested on: Pseudomonas aeruginosa; experiment: Antibacterial activity against Pseudomonas aeruginosa 2004 after 24 hrs by two-fold serial dilution method; assay type: functional; settings: Pseudomonas aeruginosa, 2004, 24 h
Summary of the method: (§1)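 Strains grown to mid-log phase in Mueller-Hinton broth, then diluted 1000-fold in the same broth to about 10^5 CFU/mL. Compounds were made up as DMSO stocks and two-fold serially diluted from a final top concentration of 64 µg/mL. Incubation was 37 °C for 24 h. Growth was read as absorbance at 630 nm on a microplate reader. MIC assays were run in triplicate.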

[2] = tested on: Staphylococcus aureus; experiment: Antibacterial activity against methicillin-resistant Staphylococcus aureus CCARM 3167 after 24 hrs by two-fold serial dilution method; assay type: functional; settings: CCARM 3167, 24 h
Summary of the method: (§2)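 Broth microdilution MIC. Bacteria grown to mid-log phase in Mueller-Hinton broth, diluted 1000-fold, about 10^5 CFU/mL. Compounds from DMSO stocks, two-fold serial dilution from a final 64 µg/mL. Incubation at 37 °C for 24 h. Growth read as absorbance at 630 nm on a microplate reader. Run in triplicate.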

[3] = tested on: Staphylococcus aureus; experiment: Antibacterial activity against methicillin-resistant Staphylococcus aureus CCARM 3506 after 24 hrs by two-fold serial dilution method; assay type: functional; settings: CCARM 3506, 24 h; summary of the method: as §2
[4] = tested on: Staphylococcus aureus; experiment: Antibacterial activity against quinolone-resistant Staphylococcus aureus CCARM 3519 after 24 hrs by two-fold serial dilution method; assay type: functional; settings: CCARM 3519, 24 h; summary of the method: as §2
[5] = tested on: Candida albicans; experiment: Antifungal activity against Candida albicans 7535 after 24 hrs by two-fold serial dilution method; assay type: functional; settings: Candida albicans, 7535, 24 h
[6] = tested on: Escherichia coli; experiment: Antibacterial activity against Escherichia coli KCTC 1924 after 24 hrs by two-fold serial dilution method; assay type: functional; settings: KCTC 1924, 24 h; summary of the method: as §1
[7] = tested on: Staphylococcus aureus; experiment: Antibacterial activity against Staphylococcus aureus KCTC 503 after 24 hrs by two-fold serial dilution method; assay type: functional; settings: KCTC 503, 24 h; summary of the method: as §1
[8] = tested on: Escherichia coli; experiment: Antibacterial activity against Escherichia coli CCARM 1356 after 24 hrs by two-fold serial dilution method; assay type: functional; settings: CCARM 1356, 24 h; summary of the method: as §1
[9] = tested on: Staphylococcus aureus; experiment: Antibacterial activity against Staphylococcus aureus RN4220 after 24 hrs by two-fold serial dilution method; assay type: functional; settings: RN4220, 24 h; summary of the method: as §2
[10] = tested on: Staphylococcus aureus; experiment: Antibacterial activity against quinolone-resistant Staphylococcus aureus CCARM 3505 after 24 hrs by two-fold serial dilution method; assay type: functional; settings: CCARM 3505, 24 h; summary of the method: as §2
[11] = tested on: Escherichia coli; experiment: Ratio of MBC to MIC for Escherichia coli KCTC 1924; assay type: functional
Summary of the method: (§3)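 The ratio divides MBC by MIC for the same strain. MIC comes from two-fold broth microdilution in Mueller-Hinton broth (about 10^5 CFU/mL, 37 °C, 24 h, absorbance at 630 nm). MBC comes from subculturing 5 µL from clear wells onto Mueller-Hinton agar for another 24 h at 37 °C, taken as the lowest concentration with no colonies.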

[12] = tested on: Streptococcus mutans; experiment: Antibacterial activity against Streptococcus mutans 3065 after 24 hrs by two-fold serial dilution method; assay type: functional; settings: Streptococcus mutans, 3065, 24 h; summary of the method: as §1
[13] = tested on: Salmonella typhimurium; experiment: Antibacterial activity against Salmonella typhimurium 2421 after 24 hrs by two-fold serial dilution method; assay type: functional, Salmonella enterica subsp. enterica serovar Typhimurium; settings: Salmonella enterica, 2421, 24 h; summary of the method: as §1
[14] = tested on: Staphylococcus aureus; experiment: Antibacterial activity against Staphylococcus aureus KCTC 209 after 24 hrs by two-fold serial dilution method; assay type: functional; settings: KCTC 209, 24 h; summary of the method: as §1
[15] = tested on: Pseudomonas aeruginosa; experiment: Antibacterial activity against Pseudomonas aeruginosa 2742 after 24 hrs by two-fold serial dilution method; assay type: functional; settings: Pseudomonas aeruginosa, 2742, 24 h; summary of the method: as §1
[16] = tested on: Escherichia coli; experiment: Bactericidal activity against Escherichia coli KCTC 1924 after 24 hrs by agar plate method; assay type: functional; settings: KCTC 1924, 24 h
Summary of the method: (§4)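 Samples of 5 µL from MIC wells with no visible growth were plated onto fresh Mueller-Hinton agar and incubated a further 24 h at 37 °C. MBC is the lowest concentration giving no visible colony growth on the agar. Assays were run in triplicate.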

[17] = tested on: Staphylococcus aureus; experiment: Bactericidal activity against Staphylococcus aureus RN4220 after 24 hrs by agar plate method; assay type: functional; settings: RN4220, 24 h; summary of the method: as §4
[18] = tested on: Staphylococcus aureus; experiment: Bactericidal activity against methicillin-resistant Staphylococcus aureus CCARM 3167 after 24 hrs by agar plate method; assay type: functional; settings: CCARM 3167, 24 h
Summary of the method: (§5)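 5 µL from each well without visible growth plated on fresh Mueller-Hinton agar, then 37 °C for a further 24 h. MBC is the lowest concentration giving no visible colonies. Run in triplicate.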

[19] = tested on: Staphylococcus aureus; experiment: Bactericidal activity against quinolone-resistant Staphylococcus aureus CCARM 3505 after 24 hrs by agar plate method; assay type: functional; settings: CCARM 3505, 24 h; summary of the method: as §5
[20] = tested on: Staphylococcus aureus; experiment: Ratio of MBC to MIC for Staphylococcus aureus KCTC 503; assay type: functional; summary of the method: as §3
[21] = tested on: Streptococcus mutans; experiment: Bactericidal activity against Streptococcus mutans 3065 after 24 hrs by agar plate method; assay type: functional; settings: Streptococcus mutans, 3065, 24 h; summary of the method: as §4
[22] = tested on: Staphylococcus aureus; experiment: Bactericidal activity against quinolone-resistant Staphylococcus aureus CCARM 3519 after 24 hrs by agar plate method; assay type: functional; settings: CCARM 3519, 24 h; summary of the method: as §5
[23] = tested on: Staphylococcus aureus; experiment: Bactericidal activity against Staphylococcus aureus KCTC 503 after 24 hrs by agar plate method; assay type: functional; settings: KCTC 503, 24 h; summary of the method: as §5
[24] = tested on: Staphylococcus aureus; experiment: Bactericidal activity against methicillin-resistant Staphylococcus aureus CCARM 3506 after 24 hrs by agar plate method; assay type: functional; settings: CCARM 3506, 24 h; summary of the method: as §5
[25] = tested on: Staphylococcus aureus; experiment: Bactericidal activity against Staphylococcus aureus KCTC 209 after 24 hrs by agar plate method; assay type: functional; settings: KCTC 209, 24 h; summary of the method: as §4

| Structure (SMILES) | MIC [1] [µg/mL] | MIC [2] [µg/mL] | MIC [3] [µg/mL] | MIC [4] [µg/mL] | MIC [5] [µg/mL] | MIC [6] [µg/mL] | MIC [7] [µg/mL] | MIC [8] [µg/mL] | MIC [9] [µg/mL] | MIC [10] [µg/mL] | MIC [12] [µg/mL] | MIC [13] [µg/mL] | MIC [14] [µg/mL] | MIC [15] [µg/mL] | MBC [17] [µg/mL] | MBC [18] [µg/mL] | MBC [19] [µg/mL] | MBC [21] [µg/mL] | MBC [22] [µg/mL] | MBC [23] [µg/mL] | also measured |
| --- | --- | --- | --- | --- | --- | --- | --- | --- | --- | --- | --- | --- | --- | --- | --- | --- | --- | --- | --- | --- | --- |
| O=C(O)CN1C(=O)/C(=C/c2ccc(/C=N/n3c(-c4ccccc4Cl)n[nH]c3=S)cc2)SC1=S | > 128 | > 64 | > 64 | > 64 | > 64 | 64 (≈ 124 µM) | > 64 | > 128 | 64 (≈ 124 µM) | > 64 | > 64 | > 128 | > 64 | > 128 | 256 (≈ 496 µM) | – | – | – | – | – | Ratio [11]: <=4; MBC [16]: 128 µg/mL (≈ 248 µM) |
| O=C(O)[C@H](Cc1ccccc1)N1C(=O)/C(=C/c2ccc(/C=N/n3c(-c4ccc(F)cc4)n[nH]c3=S)cc2)SC1=S | > 128 | 16 (≈ 27.1 µM) | 64 (≈ 109 µM) | 16 (≈ 27.1 µM) | > 64 | > 128 | 32 (≈ 54.3 µM) | > 128 | 16 (≈ 27.1 µM) | 16 (≈ 27.1 µM) | 64 (≈ 109 µM) | > 128 | > 64 | > 128 | 128 (≈ 217 µM) | 128 (≈ 217 µM) | 128 (≈ 217 µM) | 256 (≈ 434 µM) | 128 (≈ 217 µM) | 128 (≈ 217 µM) | Ratio [20]: <=4; MBC [24]: > 256 µg/mL |
| O=C(O)[C@H](Cc1ccccc1)N1C(=O)/C(=C/c2ccc(/C=N/n3c(-c4ccc(Br)cc4)n[nH]c3=S)cc2)SC1=S | > 128 | 8 (≈ 12.3 µM) | 16 (≈ 24.6 µM) | 8 (≈ 12.3 µM) | > 64 | > 128 | 8 (≈ 12.3 µM) | > 128 | 8 (≈ 12.3 µM) | 8 (≈ 12.3 µM) | 16 (≈ 24.6 µM) | > 128 | > 64 | > 128 | 64 (≈ 98.4 µM) | 32 (≈ 49.2 µM) | 32 (≈ 49.2 µM) | 64 (≈ 98.4 µM) | 64 (≈ 98.4 µM) | 32 (≈ 49.2 µM) | Ratio [20]: <=4; MBC [24]: 128 µg/mL (≈ 197 µM) |
| O=C1NC(=S)S/C1=C\c1ccc(/C=N/n2c(-c3ccccc3Br)n[nH]c2=S)cc1 | > 128 | 16 (≈ 31.8 µM) | 16 (≈ 31.8 µM) | 16 (≈ 31.8 µM) | > 64 | 16 (≈ 31.8 µM) | 16 (≈ 31.8 µM) | > 128 | 16 (≈ 31.8 µM) | 16 (≈ 31.8 µM) | 16 (≈ 31.8 µM) | > 128 | 64 (≈ 127 µM) | > 128 | 128 (≈ 255 µM) | > 128 | > 128 | > 128 | > 128 | > 128 | MBC [25]: > 256 µg/mL; MBC [16]: > 128 µg/mL; MBC [24]: > 128 µg/mL |
